Measurements from ChEMBL document CHEMBL3526048, “In vitro metabolism of rivoglitazone, a novel peroxisome proliferator-activated receptor γ agonist, in rat, monkey, and human liver microsomes and freshly isolated hepatocytes” (Drug Metab Dispos, 2011).

Tests used:
[1] = Drug metabolism in human hepatocytes assessed as formation of 3-(4-((6-methoxy-1-methyl-1H-benzo[d]imidazol-2-yl)methoxy)phenyl)-2-(methylsulfinyl)propanamide at 30 uM after 3 hrs by radio-HPLC/LC-MS/MS analysis in presence of NADPH-generating system/SAM; assay type: ADME, cell-based, Hepatocyte
Cytochrome P450 1A2 = biological target: T1, Cytochrome P450 1A2 (Homo sapiens, UniProt P05177); test: Activity of human CYP1A2 expressed in microsomes isolated from baculovirus infected insect cell assessed as enzyme-mediated 2-hydroxy-3-(4-((6-methoxy-1-methyl-1H-benzo[d]imidazol-2-yl)methoxy)phenyl)propanamide formation at 20 uM after 2 hrs by radio-HPLC/LC-MS/MS analysis in presence of NADPH-generating system and NADPH-generating system/SAM; assay type: ADME
T1 sequence (P05177 whole entry): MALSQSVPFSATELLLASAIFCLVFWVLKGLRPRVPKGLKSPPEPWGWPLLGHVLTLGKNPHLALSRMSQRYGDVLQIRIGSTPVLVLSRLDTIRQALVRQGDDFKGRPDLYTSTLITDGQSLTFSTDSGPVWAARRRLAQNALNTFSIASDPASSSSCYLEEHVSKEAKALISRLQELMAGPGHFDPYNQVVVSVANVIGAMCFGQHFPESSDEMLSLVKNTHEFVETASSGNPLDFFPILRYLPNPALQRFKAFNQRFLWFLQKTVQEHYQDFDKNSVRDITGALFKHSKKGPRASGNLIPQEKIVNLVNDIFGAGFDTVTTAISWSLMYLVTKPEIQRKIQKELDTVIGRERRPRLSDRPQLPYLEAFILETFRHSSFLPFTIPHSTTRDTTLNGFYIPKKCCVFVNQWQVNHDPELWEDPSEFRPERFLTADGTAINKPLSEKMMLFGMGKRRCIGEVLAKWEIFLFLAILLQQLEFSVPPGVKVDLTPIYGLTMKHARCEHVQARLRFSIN
In short: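 Baculovirus/insect-cell microsomes expressing single human CYPs, 1 mg/ml protein, with 50 mM potassium phosphate (pH 7.4) or 100 mM Tris-HCl (pH 7.5). NADPH-generating system: 2 mM NADP⁺, 20 mM glucose 6-phosphate, 2 units/ml G6PDH, 10 mM MgCl₂. [¹⁴C]rivoglitazone at 20 μM, 2 h at 37°C with shaking. Control used insect-cell control supersomes. Stopped with acetonitrile; supernatant concentrated under nitrogen; metabolites analysed by radio-HPLC, LC-MS and LC-MS/MS.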

Cytochrome P450 2D6 = Cytochrome P450 2D6 (Homo sapiens, UniProt P10635); test: Activity of human CYP2D6 expressed in microsomes isolated from baculovirus infected insect cell assessed as enzyme-mediated 3-(4-((6-methoxy-1-methyl-1H-benzo[d]imidazol-2-yl)methoxy)phenyl)-2-(methylthio)propanoic acid formation at 20 uM after 2 hrs by radio-HPLC/LC-MS/MS analysis in presence of NADPH-generating system/SAM and UDPGA/SAM; assay type: ADME
[2] = biological target: T2, UDP-glucuronosyltransferase 1A8 (Homo sapiens, UniProt Q9HAW9); test: Activity of human UGT1A8 expressed in microsomes isolated from baculovirus infected insect cell assessed as enzyme-mediated 2-mercapto-3-(4-((6-methoxy-1-methyl-1H-benzo[d]imidazol-2-yl)methoxy)phenyl)propanoic acid formation at 20 uM after 4 hrs by radio-HPLC/LC-MS/MS analysis in presence of UDPGA; assay type: ADME
T2 sequence (Q9HAW9 whole entry): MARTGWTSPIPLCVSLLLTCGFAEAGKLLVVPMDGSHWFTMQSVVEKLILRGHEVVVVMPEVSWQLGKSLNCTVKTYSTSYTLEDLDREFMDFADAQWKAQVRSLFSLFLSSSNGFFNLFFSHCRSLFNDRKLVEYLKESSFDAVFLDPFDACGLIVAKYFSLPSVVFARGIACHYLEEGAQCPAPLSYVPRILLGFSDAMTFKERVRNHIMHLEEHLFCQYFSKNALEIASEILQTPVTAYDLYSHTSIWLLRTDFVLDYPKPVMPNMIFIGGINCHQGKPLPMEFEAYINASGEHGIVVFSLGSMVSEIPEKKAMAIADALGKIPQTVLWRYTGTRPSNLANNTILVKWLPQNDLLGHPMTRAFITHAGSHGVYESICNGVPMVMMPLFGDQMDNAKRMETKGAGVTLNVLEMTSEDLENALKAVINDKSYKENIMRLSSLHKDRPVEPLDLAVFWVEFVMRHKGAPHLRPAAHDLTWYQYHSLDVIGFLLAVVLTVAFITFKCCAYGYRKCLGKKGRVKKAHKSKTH

[3] = biological target: T3, UDP-glucuronosyltransferase 1A9 (Homo sapiens, UniProt O60656); test: (§1) Activity of human UGT1A9 expressed in microsomes isolated from baculovirus infected insect cell assessed as enzyme-mediated (2S,3S,4S,5R,6R)-3,4,5-trihydroxy-6-(5-(4-((6-methoxy-1-methyl-1H-benzo[d]imidazol-2-yl)methoxy)benzyl)-2,4-dioxothiazolidin-3-yl)tetrahydro-2H-pyran-2-carboxylic acid formation at 20 uM after 4 hrs by radio-HPLC/LC-MS/MS analysis in presence of UDPGA; assay type: ADME
T3 sequence (O60656 whole entry): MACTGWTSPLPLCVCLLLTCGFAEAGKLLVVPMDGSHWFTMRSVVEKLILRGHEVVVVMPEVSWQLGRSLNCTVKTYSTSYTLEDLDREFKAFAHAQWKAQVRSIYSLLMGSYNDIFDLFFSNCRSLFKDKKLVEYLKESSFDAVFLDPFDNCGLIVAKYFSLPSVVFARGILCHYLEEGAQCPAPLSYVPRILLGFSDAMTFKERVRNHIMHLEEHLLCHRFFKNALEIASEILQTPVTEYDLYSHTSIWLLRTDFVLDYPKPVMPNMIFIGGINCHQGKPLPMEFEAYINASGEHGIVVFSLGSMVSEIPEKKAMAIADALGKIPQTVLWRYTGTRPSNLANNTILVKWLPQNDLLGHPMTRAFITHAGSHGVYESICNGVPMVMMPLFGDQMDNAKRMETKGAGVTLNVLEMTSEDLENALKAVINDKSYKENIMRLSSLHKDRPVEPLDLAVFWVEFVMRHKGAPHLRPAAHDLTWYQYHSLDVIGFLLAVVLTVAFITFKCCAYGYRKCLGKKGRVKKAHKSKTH

[4] = biological target: T4, UDP-glucuronosyltransferase 2B17 (Homo sapiens, UniProt O75795); test: as §1, with “UGT2B17” for “UGT1A9”; assay type: ADME
T4 sequence (O75795 whole entry): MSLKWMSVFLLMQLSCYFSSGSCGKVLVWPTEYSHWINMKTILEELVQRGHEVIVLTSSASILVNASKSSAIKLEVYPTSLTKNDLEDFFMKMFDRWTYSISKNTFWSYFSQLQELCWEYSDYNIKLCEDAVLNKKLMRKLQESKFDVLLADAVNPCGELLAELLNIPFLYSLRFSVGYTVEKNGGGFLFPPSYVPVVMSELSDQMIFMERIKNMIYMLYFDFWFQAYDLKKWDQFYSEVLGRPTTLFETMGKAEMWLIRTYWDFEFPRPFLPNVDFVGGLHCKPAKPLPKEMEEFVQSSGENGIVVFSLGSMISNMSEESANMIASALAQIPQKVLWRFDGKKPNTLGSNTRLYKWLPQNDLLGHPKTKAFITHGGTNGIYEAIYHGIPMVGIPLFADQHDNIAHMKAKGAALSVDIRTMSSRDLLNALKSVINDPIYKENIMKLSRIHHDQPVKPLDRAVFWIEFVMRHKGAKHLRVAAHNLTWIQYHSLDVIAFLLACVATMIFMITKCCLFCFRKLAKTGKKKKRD

Cytochrome P450 2D6, sequence (P10635 whole entry): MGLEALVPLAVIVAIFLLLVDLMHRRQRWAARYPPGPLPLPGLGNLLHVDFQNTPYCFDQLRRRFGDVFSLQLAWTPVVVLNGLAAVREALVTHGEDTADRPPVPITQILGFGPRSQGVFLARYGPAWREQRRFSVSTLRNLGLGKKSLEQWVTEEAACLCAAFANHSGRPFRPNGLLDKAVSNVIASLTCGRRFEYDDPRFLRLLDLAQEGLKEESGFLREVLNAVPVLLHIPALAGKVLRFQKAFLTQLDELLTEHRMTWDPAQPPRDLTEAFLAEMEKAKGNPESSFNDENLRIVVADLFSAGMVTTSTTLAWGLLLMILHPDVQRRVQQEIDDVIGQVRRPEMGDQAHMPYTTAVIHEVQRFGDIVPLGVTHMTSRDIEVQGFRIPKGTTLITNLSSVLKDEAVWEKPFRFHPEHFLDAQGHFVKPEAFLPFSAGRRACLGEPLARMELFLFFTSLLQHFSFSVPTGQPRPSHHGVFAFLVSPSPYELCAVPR

- Drug metabolism [1]: metabolite_detected
- Drug metabolism (Cytochrome P450 1A2): metabolite_detected
- Drug metabolism (Cytochrome P450 2D6): metabolite_not_detected
- Drug metabolism [2]: metabolite_not_detected
- Drug metabolism [3]: metabolite_not_detected
- Drug metabolism [4]: metabolite_not_detected
SMILES: COc1ccc2nc(COc3ccc(C[14CH]4SC(=O)NC4=O)cc3)n(C)c2c1.Cl (racemic)
